Not all results are given here.
Apaf-1 act – activators of human Apaf-1 apoptosome | O14727 | Apaf-1 apoptosome caspase-3 activation, DEVD-Rh110 fluorescence; active compounds read low | activity change, negative = activation, % at 20 µM | hit rate 0.31% among 330,000 | AID 489031;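 active = activity change at or below -40% at 20 µM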
Target sequence (O14727 whole entry, looked up): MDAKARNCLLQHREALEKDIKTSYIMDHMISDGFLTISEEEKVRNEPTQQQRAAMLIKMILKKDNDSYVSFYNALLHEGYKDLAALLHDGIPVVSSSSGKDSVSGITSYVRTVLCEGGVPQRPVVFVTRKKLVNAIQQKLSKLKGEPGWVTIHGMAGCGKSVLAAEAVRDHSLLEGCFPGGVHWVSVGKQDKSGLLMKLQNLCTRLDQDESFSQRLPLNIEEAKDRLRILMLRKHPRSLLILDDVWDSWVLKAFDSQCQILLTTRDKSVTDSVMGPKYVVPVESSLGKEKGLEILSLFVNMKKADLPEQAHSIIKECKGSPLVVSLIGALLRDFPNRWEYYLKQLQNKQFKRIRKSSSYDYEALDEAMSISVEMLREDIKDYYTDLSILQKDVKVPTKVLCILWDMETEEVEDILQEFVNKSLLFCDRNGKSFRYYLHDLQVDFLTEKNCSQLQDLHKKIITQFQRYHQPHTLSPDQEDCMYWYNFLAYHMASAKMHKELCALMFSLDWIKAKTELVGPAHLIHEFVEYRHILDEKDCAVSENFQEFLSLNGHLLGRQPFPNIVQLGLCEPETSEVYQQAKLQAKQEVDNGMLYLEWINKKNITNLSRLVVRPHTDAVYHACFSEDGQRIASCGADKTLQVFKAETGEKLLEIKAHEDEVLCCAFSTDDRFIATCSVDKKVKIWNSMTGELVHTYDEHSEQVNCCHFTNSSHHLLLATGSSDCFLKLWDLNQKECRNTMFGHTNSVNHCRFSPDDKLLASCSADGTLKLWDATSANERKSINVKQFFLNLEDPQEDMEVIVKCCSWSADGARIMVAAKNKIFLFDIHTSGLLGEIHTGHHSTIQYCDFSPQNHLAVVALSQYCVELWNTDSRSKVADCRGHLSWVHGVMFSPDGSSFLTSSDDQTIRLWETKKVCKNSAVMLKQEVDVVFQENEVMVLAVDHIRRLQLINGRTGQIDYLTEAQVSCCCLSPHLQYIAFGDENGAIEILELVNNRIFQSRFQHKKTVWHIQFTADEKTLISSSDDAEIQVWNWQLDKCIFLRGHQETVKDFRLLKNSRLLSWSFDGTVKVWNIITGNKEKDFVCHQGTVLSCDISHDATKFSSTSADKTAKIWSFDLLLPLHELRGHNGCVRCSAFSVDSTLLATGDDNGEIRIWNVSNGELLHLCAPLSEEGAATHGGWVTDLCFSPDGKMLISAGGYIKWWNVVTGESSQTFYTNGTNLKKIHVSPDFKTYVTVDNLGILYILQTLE
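Schedule: 30 min preincubation, 50 min reaction, room temperature / System: biochemical Apaf-1 apoptosome reconstitution / Medium: 20 mM HEPES pH 7.5 with CHAPS, BSA / Evaluation: Caspase-3 cleavage activity downstream of Apaf-1 activation / Detection: Caspase-3-released Rh110 fluorescence, 540 nm emission, 480 nm excitation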
Rh110 interf act – counter-screen for Apaf-1 activators: fluorescence interference; fluorescence interference (activity change), % at 20 µM, hits read low; 980 tested, under 10 active; Rh110 fluorescence interference, quenched caspase reaction, Ex480/Em540; shares compounds with Apaf-1 act; AID 504616;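 active = mean activity change at or below -40% when tested at 20 µM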
Apaf-1 act conf – confirmation of human Apaf-1 activators | shares compounds with Apaf-1 act | reconstituted apoptosome caspase-3 activity, DEVD-Rh110 fluorescence; active compounds read low | activity change, negative = activation, % at 20 µM | hit rate 5% among 980;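 active = mean activity change at or below -40%, meaning activation of 40% or more, at 20 µM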
Apaf1 act interf – counter-screen for Apaf-1 activators: fluorescence interference, dose response. AID 588592. shares compounds with Apaf-1 act. EC50, µM. 55 tested, under 10 active. fluorescence interference counterscreen, Apaf-1 activator assay; call rule not given here
Active calls of the source: *; · = not tested or not shown.

SMILES | Apaf-1 act | Rh110 interf act | Apaf-1 act conf | others
CN(C)CCC(c1ccccc1)c1ccccn1 (stereo unspecified) | -3 | · | ·
COc1ccc(C(=O)COC(=O)CCCN=C2NS(=O)(=O)c3ccccc32)c(OC)c1 | 51 | · | ·
CN(C)c1ccc2nc3ccc(=[N+](C)C)cc-3sc2c1 | 64 | · | ·
COc1ccc(/C=N/NC(=O)c2nn(-c3ccccc3)c(=O)c3c(N)scc23)cc1 | 61 | · | ·
COC(=O)c1[nH]c2cc(C)ccc2c1NC(=O)CN1CCc2cc(OC)c(OC)cc2C1 | -176* | -2 | 12
COc1cc(NCc2ccccc2)c2ncn(Cc3ccccc3)c2c1 | 50 | · | ·
COc1ccc(N2CCN(C(c3cc(OC)ccc3OC)c3nnnn3Cc3ccco3)CC2)cc1 (stereo unspecified) | -258* | 7 | 13
O=C(Nc1ccc2c(c1)OCO2)[C@@H]1[C@@H]2C(=O)N(C3CCCCC3)C(=O)[C@@H]2C2c3ccccc3C=CN21 (stereo partly specified) | 42 | · | ·
N#Cc1c(N)n(CCc2ccc(F)cc2)c2nc3ccccc3nc12 | 82 | · | ·
CN(CC(=O)NCc1ccccc1)CC(=O)Nc1ccc(Cl)c(C(F)(F)F)c1 | 53 | · | ·
Cn1c(Cc2ccccc2)n[nH]c1=S | 42 | · | ·
O=C(N/N=C/c1cn(-c2ccccc2)nc1-c1cccnc1)c1ccccc1 | -52* | 0 | 16
CC(=O)Nc1ccc(NC(=O)C2CC(=O)Nc3nc4ccccc4n32)cc1 (stereo unspecified) | -43* | 6 | 9
CC(C)CCOc1ccc(C(CC(N)=O)C(=O)O)cc1 (stereo unspecified) | -41* | 13 | 15
O=C(CSc1nnc(-c2ccncc2)n1CCc1ccccc1)N1CCCC1 | -263* | 5 | 15
Cc1ccc(N2CC(C(=O)N3CCC(C(=O)Nc4nnc(C(C)(C)C)s4)CC3)CC2=O)cc1 (stereo unspecified) | -384* | 10 | 12
CCOC(=O)N1CCN(C2=C(NS(=O)(=O)c3ccccc3)C(=O)c3ccccc3C2=O)CC1 | 48 | · | ·
CC(=O)N(C)C1=C(O)c2ccccc2C(=O)C1=O | 40 | · | ·
COc1cccc(N2CCN(C(=O)c3ccc(=O)oc3)CC2C)c1 (stereo unspecified) | -332* | -7 | 9
NC(=O)c1cc(N)ccc1N1CCCC1 | 44 | · | ·
CCOc1c(O)ccc(/C=C2\SC(=S)NC2=O)c1[N+](=O)[O-] | 56 | · | ·
CN(Cc1nccs1)C(=O)CC1C(=O)NCCN1Cc1ccc(-c2ccccc2)cc1 (stereo unspecified) | -330* | 6 | 15
Cc1ccc(NC(=S)Nc2cccc3cnccc23)cc1 | 96 | · | ·
CCn1c(SCC(=O)OC(C)C)nnc1-c1ccccc1 | -76* | -1 | 7
O=C(Nc1nc2c(Cl)cccc2s1)c1ccc([N+](=O)[O-])o1 | -120* | · | ·
SMILES | Apaf-1 act | Rh110 interf act | Apaf-1 act conf | others
O=C(CSc1nncc2ccccc12)N1CCOCC1 | -543* | 1 | 7
Cc1c(Cl)cccc1N=C1SCCN1C(=O)CN1C(=O)NC2(CCCC2)C1=O | 40 | · | ·
CCCc1ccc2oc(C(=O)NCCc3nc(C(=O)OCC)cs3)c(C)c2c1 | 41 | · | ·
COc1ccc(NC(=O)c2ccc(-c3ccc(-c4noc(C)n4)cc3C)cc2)cc1N1CCN(C)CC1 | 57 | · | ·
CC1CCN(CCc2nc3cc(NC(=O)COc4ccccc4)ccc3n2C)CC1 | 52 | · | ·
COc1ccc(C(=O)N2CCCCCC2)cc1OC1CCN(C(C)C)CC1 | -68* | -1 | -2
Cc1cc(=O)n(-c2ccc3ccccc3n2)[nH]1 | 86 | · | ·
COc1ccc(C2=NCN(c3ccc(C)cc3)C(=S)N2)cc1 | -555* | 9 | 17
C[n+]1ccccc1/C=N/O | 0 | · | ·
O=C1/C(=C/Nc2ccc3c(c2)OCO3)CCc2ccccc21 | 45 | · | ·
CCc1ccc(S(=O)(=O)/N=C2\C=C(Nc3ccc(C(=O)O)cc3)C(=O)c3ccccc32)cc1 | 96 | · | ·
COc1ccc(C(=O)c2c(C(F)(F)F)oc3c2C(=O)c2ccccc2C3=O)cc1 | 79 | · | ·
O=C(/C=C/c1ccc(O)c(O)c1)O[C@@H]1C[C@](O)(C(=O)O)C[C@@H](O)[C@H]1O | -3 | · | ·
CC(CCC(C)C(C)(C)C)[C@@H]1CC[C@H]2C3C[C@H](OS(O)(=S)=S)[C@H]4C[C@H](OS(O)(=S)=S)[C@@H](OS(O)(=S)=S)C[C@]4(C)[C@H]3CC[C@]12C (stereo partly specified) (tested in a mixture with another compound) | 87 | · | ·
COc1ccc(OCc2nnc(SCC(=O)NC3CC3)n2C)cc1 | -96* | -3 | 8
Oc1ccc(C[C@@H]2CNCCN2CCC23CC4CC(CC(C4)C2)C3)cc1 | 47 | · | ·
COc1ccc(C(=O)c2c(C(F)(F)F)oc3c2C(=O)c2ccccc2C3=O)cc1OC | 85 | · | ·
Cc1cccc(N2CCN(C(=O)c3ccc4nc(-c5ccco5)c(-c5ccco5)nc4c3)CC2C)c1 (stereo unspecified) | 60 | · | ·
CCN(CC)CCNC(=O)c1ccc(NC(=O)c2cn(-c3ccc(F)cc3)nc2-c2cccc(OC)c2)cc1 | 45 | · | ·
COCCOC(=O)c1[nH]c2c(c1C)C(=O)C(C(=O)OC)C(C)C2 (stereo unspecified) | -68* | -3 | 10
COc1cccc2c1C(=O)C=C(C)C2=O | 56 | · | ·
CC(=O)Nc1ccc2nc3ccccc3nc2c1 | 50 | · | ·
CCCCCCCCCCn1c2c(c(=N)c3c1CCC3)CCC2 | 74 | · | ·
CC(C)C[C@@H]1CN=C(N)N1C[C@@H]1CCCN1C[C@H](C)N1C[C@@H](Cc2ccccc2)N(CCc2ccc(Cl)c(Cl)c2)C1=N | 63 | · | ·
Cc1ccc(NC(=S)Nc2cccc3cnccc23)cc1C | 53 | · | ·
SMILES | Apaf-1 act | Rh110 interf act | Apaf-1 act conf | others
C=C(C)C(=O)Nc1ccc(OC(F)(F)C(F)F)c(NC(=O)C(=C)C)c1 | -85* | 4 | -21
Cc1ccc(-c2nn3c(C)nnc3c3ccccc23)cc1S(=O)(=O)NCc1ccco1 | 44 | · | ·
Cc1ccccc1NC(=S)Nc1cccc2cnccc12 | 91 | · | ·
CCN(CC)CCN(C(=O)c1ccc2c(c1)CCCC2)c1nc2ccc(OC)cc2s1 | 61 | · | ·
COc1ccc(C(CNC(=O)c2cccc(S(=O)(=O)N(C)c3ccccc3)c2)N2CCCC2)cc1 (stereo unspecified) | 43 | · | ·
C#CCOCCOCCOCCNc1nc(N2CCN(C(=O)CCCCCCCCCCNC(=O)Cn3cc(C[C@@H](C)O)nn3)CC2)nc(N2CCN(C(=O)CCCCCCCCCCNC(=O)[C@@H](CCC(=O)O)n3cc(CCCCCN)nn3)CC2)n1 | 52 | · | ·
CCCCCc1cc(=O)oc2c(C(CCN3CCCC(C)C3)c3cc(OC)c(OC)c(OC)c3)c(OC)cc(OC)c12 (stereo unspecified) | 60 | · | ·
C#CCOCCOCCOCCNc1nc(N2CCN(C(=O)C([C@@H](C)O)n3cc([C@@H](N)CCCCN)nn3)CC2)nc(N2CCN(C(=O)[C@H](CCCCN)n3cc([C@@H](N)CC(N)=O)nn3)CC2)n1 (stereo partly specified) | 51 | · | ·
Cc1ccc(S(=O)(=O)NCc2ccc3c(c2)cc(C)n3C)cc1 | 51 | · | ·
